Published values of several laboratories.
Compare with care: the assays were run in different laboratories.
Target: Cyclin-dependent kinase 18 (CDK18, Homo sapiens, UniProt Q07002)

Compound	observed	technique	tested at	remaining binding [%]
O=C1CCc2cc(Nc3cc(OC4CCOCC4)c([N+](=O)[O-])cc3Cl)ccc2N1	cell-free assay	competition with immobilised ligand	1 µM	100
N[C@@H]1CCN(c2nccc(-c3cnn4ncccc34)n2)C1	binding		1 µM	100
COc1cnc(Nc2cccc(S(N)(=O)=O)c2)nc1N1CCN(c2ccccc2)C(=O)C1	binding	competition with immobilised ligand	1 µM	100
CCN1CCN(Cc2ccc(C(=O)Nc3ccc(C)c(Oc4ccc5c(c4)CC(=O)N5)c3)cc2C(F)(F)F)CC1	binding	competition with immobilised ligand	1 µM	100
O=C(c1ccc(Nc2ncc(Cl)c(-c3ccc(Cl)s3)n2)cc1)N1CCC(N2CCCC2)CC1	binding	competition with immobilised ligand	1 µM	43
C=CC(=O)N1CCC(C(=O)NCC(=O)N2CCN(c3nc(-c4cnc(N)nc4C(F)F)nc(N4CCOCC4)n3)CC2)CC1	binding	competition with immobilised ligand	1 µM	95
CN1CCN(c2ccc(Nc3nccc(-c4ccccc4)n3)cc2C(F)(F)F)CC1	binding		10 µM	23
c1cnn2ncc(-c3ccnc(N4CCC45COC5)n3)c2c1	binding		1 µM	98
O=C(Nc1c[nH]nc1C(=O)NC1CCNCC1)c1cc(F)cc(F)c1	binding	competition with immobilised ligand	1 µM	78
CN(C)c1nccc(-c2cnn3ncccc23)n1	binding		1 µM	89
COc1ncc2cc3ccccc3nc2c1C#N	cell-free assay	competition with immobilised ligand	5 µM	90
CC1CCCN1c1nccc(-c2cnn3ncccc23)n1 (stereo not shown)	binding		1 µM	100
NS(=O)(=O)c1cc(NC(=O)C2(c3ccccc3Cl)CC2)ccc1Oc1cccc(Cl)c1	cell-free assay	competition with immobilised ligand	1 µM	69
CN(CCCC(F)(F)F)c1nccc(-c2cnn3ncccc23)n1	binding		1 µM	52
CN(C)c1ncnc(-c2ccc3nc(Nc4cc(CN5CCN(C(=O)CC(F)(F)F)CC5)ccn4)[nH]c3c2)c1Cl	cell-free assay	competition with immobilised ligand	1 µM	100
COc1cnc(Nc2cccc(S(N)(=O)=O)c2)nc1N1CCN(c2ccccc2)CC1	binding	competition with immobilised ligand	1 µM	98
CCC(=N\O)/C(C)=C/c1ccc(F)cc1	cell-free assay	competition with immobilised ligand	1 µM	89
O=C(NCCCN1CCOCC1)c1ccc(Nc2nccc(-c3cc4ccccc4s3)n2)cc1	binding	competition with immobilised ligand	1 µM	99
NS(=O)(=O)c1cc(NC(=O)Cc2ccccc2)ccc1Oc1cccc(Cl)c1	cell-free assay	competition with immobilised ligand	1 µM	100
C[C@H]1CCN(c2nccc(-c3cnn4ncccc34)n2)C1	binding		1 µM	100
O=C(NCCCN1CCOCC1)c1ccc(Nc2ncc(Cl)c(-c3ccc(Cl)s3)n2)cc1	binding	competition with immobilised ligand	1 µM	70
O=C(Nc1ccc(Oc2ccc(F)cc2)cc1)N1CCc2ncccc2[C@H]1c1ccc(F)cc1	cell-free assay	competition with immobilised ligand	1 µM	98
